Measurements collected from several papers.
Protocols differ between the studies behind these lines.
Target: MAP/microtubule affinity-regulating kinase 4 (MARK4, Homo sapiens, UniProt Q96L34)
Sequence (Q96L34 1-752, as in one of the studies): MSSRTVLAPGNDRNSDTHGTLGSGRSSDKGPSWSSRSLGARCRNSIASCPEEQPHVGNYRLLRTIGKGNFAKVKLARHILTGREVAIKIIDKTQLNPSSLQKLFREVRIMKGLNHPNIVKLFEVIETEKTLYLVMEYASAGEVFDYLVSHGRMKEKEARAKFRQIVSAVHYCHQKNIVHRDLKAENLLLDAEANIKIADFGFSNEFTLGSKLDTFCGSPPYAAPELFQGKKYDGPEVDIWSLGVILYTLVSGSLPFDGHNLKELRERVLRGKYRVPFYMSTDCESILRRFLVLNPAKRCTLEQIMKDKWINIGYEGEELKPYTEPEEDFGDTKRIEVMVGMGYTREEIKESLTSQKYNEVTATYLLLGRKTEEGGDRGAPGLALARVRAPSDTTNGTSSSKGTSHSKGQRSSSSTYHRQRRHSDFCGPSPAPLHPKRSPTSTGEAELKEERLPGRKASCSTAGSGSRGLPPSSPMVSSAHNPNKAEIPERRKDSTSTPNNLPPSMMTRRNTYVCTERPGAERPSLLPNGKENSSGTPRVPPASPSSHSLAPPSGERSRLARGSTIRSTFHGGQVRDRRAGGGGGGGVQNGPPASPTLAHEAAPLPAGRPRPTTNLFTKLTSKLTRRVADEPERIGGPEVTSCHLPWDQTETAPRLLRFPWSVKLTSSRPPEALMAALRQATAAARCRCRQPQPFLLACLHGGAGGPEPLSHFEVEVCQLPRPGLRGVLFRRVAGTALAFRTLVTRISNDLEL

| Structure (SMILES) | effect on | action | technique | tested at | endpoint | result |
| --- | --- | --- | --- | --- | --- | --- |
| C[C@H]1CCN(c2nccc(-c3cnn4ncccc34)n2)C1 | binding | – | – | 1 µM | remaining binding | 100% |
| CC/C(=N\NC(=O)NCc1cccc(O)c1)c1ccc(O)c(C)c1O | enzyme activity | inhibitor | – | 0.1 µM | inhibition | -2.4% |
| COc1cc(/C=C/C(=O)CC(=O)/C=C/c2ccc(O)c(OC)c2)ccc1O | enzyme activity | inhibitor | – | 1 µM | activity vs control | 74% |
| N#CCCc1ccc2c(c1)-c1[nH]c3ccc([N+](=O)[O-])cc3c1CC(=O)N2 | cell-free assay | – | – | 0.5 µM | remaining signal | 62.5% |
| CC(=O)N1CCC(c2ccc(C(=O)NC(=N)N)cc2C(F)(F)F)CC1 | cell-free assay | – | competition with immobilised ligand | 1 µM | remaining binding | 100% |
| FC(F)(F)Oc1cccc(-c2cnc3ccc(-c4ccncc4)nn23)c1 | enzyme activity | inhibitor | radiometric | 5 µM | activity vs control | 93% |
| CCCCN(CCCC)C(=O)CN1C[C@@H](c2cc(OC)c3c(c2)OCO3)[C@H](C(=O)O)[C@H]1CC(C)(C)CCC | cell-free assay | – | competition with immobilised ligand | 1 µM | remaining binding | 93% |
| NS(=O)(=O)c1ccc(CNc2nc(Nc3cccc(NC(=O)N4CCCC4)c3)ncc2Br)cc1 | enzyme activity | inhibitor | radiometric | 1 µM | remaining activity | 42% |
| CCOCCn1cc(C(=O)Nc2ccc(-n3nc(-c4cccnc4)cc3C(F)(F)F)cn2)ccc1=O | cell-free assay | – | competition with immobilised ligand | 1 µM | remaining binding | 100% |
| NS(=O)(=O)c1ccc(CNc2nc(Nc3cccc(NC(=O)N4CCCC4)c3)ncc2C2CC2)cc1 | enzyme activity | inhibitor | radiometric | 1 µM | remaining activity | 89% |
| O=C(Nc1cccnn1)N1CCC(=Cc2cccc(Oc3ccc(C(F)(F)F)cn3)c2)CC1 | cell-free assay | – | competition with immobilised ligand | 1 µM | remaining binding | 76% |
| Oc1cccc(-c2nc(N3CCOCC3)c3oc4ncccc4c3n2)c1 | enzyme activity | inhibitor | – | 10 µM | remaining activity | 108% |
| O=C(NCCCNc1nc(Nc2cccc(NC(=O)N3CCCC3)c2)ncc1C1CC1)C1CCC1 | enzyme activity | inhibitor | radiometric | 1 µM | remaining activity | 7% |
| COc1cc(Nc2cnc(C#N)c(O[C@H](C)CN(C)C)n2)ncc1-c1cnn(C)c1 | enzyme activity | inhibitor | radiometric | 10 µM | remaining activity | 83% |
| C[C@H](c1cccc(C#N)c1)n1cc(Cl)cc(C(N)=O)c1=N | cell-free assay | – | competition with immobilised ligand | 1 µM | remaining binding | 99% |
| O=C(NCCCNc1nc(Nc2cccc(CN3CCOCC3)c2)ncc1C1CC1)C1CCC1 | enzyme activity | inhibitor | radiometric | 1 µM | remaining activity | 5% |
| CO[C@@H](C)c1c(Nc2ccc([C@H](N(C)C(=O)C3CCS(=O)(=O)CC3)C(F)(F)F)cc2)cnc2cc(Cl)nn12 | cell-free assay | – | competition with immobilised ligand | 1 µM | remaining binding | 76% |
| NS(=O)(=O)c1ccc(CNc2ccnc(Nc3cccc(CN4CCOCC4)c3)n2)cc1 | enzyme activity | inhibitor | radiometric | 1 µM | remaining activity | 98% |
| CN1CCN(c2cnc3c(C4CCN(C(=O)c5ccc(OC(F)(F)F)cc5N)CC4)ncnc3c2)CC1 | cell-free assay | – | competition with immobilised ligand | 1 µM | remaining binding | 100% |
| Cc1nn(CC(F)(F)F)cc1Nc1ncc(C2CC2)c(NCc2ccc(S(N)(=O)=O)cc2)n1 | enzyme activity | inhibitor | radiometric | 1 µM | remaining activity | 110% |
| COc1cc(Nc2c(C#N)cnc3cc(OCCCN4CCN(C)CC4)c(OC)cc23)c(Cl)cc1Cl | cell-free assay | – | – | 0.5 µM | remaining signal | 60.6% |
| Cc1nn(CC(F)(F)F)cc1Nc1ncc(Br)c(NCCc2cnc[nH]2)n1 | enzyme activity | inhibitor | radiometric | 1 µM | remaining activity | 49% |
| COc1cc2ncnc(Nc3ccc(Oc4ccccc4)cc3C)c2cc1OC | enzyme activity | inhibitor | – | 1 µM | inhibition | 6% |
| NS(=O)(=O)c1ccc(CNc2nc(Nc3cccc(CN4CCOCC4)c3)ncc2Br)cc1 | enzyme activity | inhibitor | radiometric | 1 µM | remaining activity | 61% |
| CN1CC(Oc2cnc(C#N)cc2-c2ccn3nc(NC(=O)C4CC4)cc3c2)C1 | enzyme activity | inhibitor | – | 1 µM | inhibition | 8% |
